High-throughput results: PubChem, Broad Institute
GASC1 inh – blocks human GASC-1 (KDM4C) demethylase activity | AID 720574 | Q9H3R0 | 96,000 tested, 0.15% active | inhibition, % at 12.5 µM | GST-KDM4C 2-372, H3K9me3 peptide, LANCE TR-FRET;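 active = mean replicate inhibition above about 25%, with at least 55% of replicates also reaching it, limit read from the data, passing the limit was not always enough; inconclusive = only one of those two conditions met; inactive = neither condition met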
Target sequence (Q9H3R0 2-372 limits assumed): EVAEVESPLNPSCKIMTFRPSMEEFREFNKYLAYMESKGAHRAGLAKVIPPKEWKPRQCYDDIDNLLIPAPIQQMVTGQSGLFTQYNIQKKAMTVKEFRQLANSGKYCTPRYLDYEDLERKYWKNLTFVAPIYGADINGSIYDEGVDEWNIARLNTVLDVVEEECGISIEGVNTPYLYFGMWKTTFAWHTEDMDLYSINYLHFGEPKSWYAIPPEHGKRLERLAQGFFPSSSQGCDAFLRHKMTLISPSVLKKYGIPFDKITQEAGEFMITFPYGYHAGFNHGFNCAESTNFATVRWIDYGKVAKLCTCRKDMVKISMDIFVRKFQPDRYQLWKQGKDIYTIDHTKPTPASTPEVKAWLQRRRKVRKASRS
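material = GST-tagged GASC-1 (JMJD2C) catalytic fragment, aa 2-372 | amount = enzyme final amount 10 nM | medium = HEPES buffer, pH 7.5, plus ascorbate | also added = H3K9me3 peptide substrate, Fe(II), 2-oxoglutarate | dosing = single dose | times = 30 min demethylation and 1 h detection at room temperature | detection = LANCE TR-FRET | read-out basis = Fall in 671/618 emission ratio as inhibition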
T cruzi growth-1 – T. cruzi proliferation inhibition; T. cruzi beta-gal in NIH3T3, GalScreen luminescence, 90 h; AID 624255; inhibition, % at 8.34 µM; 77,000 tested, 5.9% active;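 active = mean inhibition above about 93%, with at least 55% of replicates each passing it, limit read from the data, passing the limit was not always enough; inconclusive = only one of those two conditions holds; inactive = neither condition holds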
IDH1 R132H inh – inhibitors of human IDH1 R132H; O75874; IDH1 R132H reductase, diaphorase/resazurin fluorescence, 60 min; inhibition, % at 10 µM; 70,000 tested, 0.18% active; AID 624101; in the data active = inhibition above about 34%; inconclusive = no clear call, values can overlap the other calls; inactive = below about 11%;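 also: 0% = DMSO and 100% = no enzyme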
T cruzi growth-2 – Trypanosoma cruzi proliferation inhibition; 5,600 tested, 72% active; T. cruzi beta-gal in NIH3T3, GalScreen luminescence, 90 h; inhibition, % at 8.35 µM; shares compounds with T cruzi growth-1;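 active = mean replicate inhibition above about 95% and at least 55% of replicates individually reaching it, limit read from the data; inconclusive = only one of the two criteria is met; inactive = neither criterion is met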
T cruzi growth-3 – Trypanosoma cruzi proliferation inhibition; shares compounds with T cruzi growth-1; T. cruzi beta-gal in NIH3T3, GalScreen luminescence, 90 h; inhibition, % at 2.09 µM; 5,600 tested, 21% active; AID 651740;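 active = mean inhibition above about 95%, with at least 55% of replicates also reaching it, limit read from the data; inconclusive = meets just one of the two conditions; inactive = meets neither condition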;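 also: plate controls were neutral control median for no effect and positive control median for full effect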
NIH3T3 tox – NIH/3T3 (mouse) viability loss | shares compounds with T cruzi growth-1 | NIH/3T3 viability, CellTiter-Glo ATP luminescence, 90 h | cytotoxicity (signal decrease), % at 8.35 µM | 5,600 tested, 14% active;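 active = mean signal decrease across replicates above about 35% based on untreated-well scatter, with enough replicates individually passing, limit read from the data; inconclusive = no rule stated though some were filed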;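 also: 0% = median of neutral control wells and 100% = median of positive control wells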
3T3 cytotox 2 – kills mouse NIH/3T3 fibroblasts; shares compounds with T cruzi growth-1; NIH/3T3 viability, CellTiter-Glo ATP luminescence, 90 h; inhibition, % at 24.9 µM; 5,600 tested, 56% active; AID 651744;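 active = mean loss of cell viability signal at or above a set limit, and enough replicates individually reaching it; inconclusive = meets only the mean limit or only the replicate share; inactive = meets neither condition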;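 also: 0% = median of neutral control wells and 100% = median of positive control wells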
* = called active by the depositor; ? = inconclusive; nt = no result shown. The sample as a whole holds a higher share of hits than the screen did.

SMILES	GASC1 inh	T cruzi growth-1	IDH1 R132H inh	T cruzi growth-2	T cruzi growth-3	NIH3T3 tox	3T3 cytotox 2
N#C[C@@H]1[C@H](c2ccccc2C2=CCCCC2)[C@@H](CO)N1S(=O)(=O)c1ccccc1	-0.9	nt	nt	nt	nt	nt	nt
N#C[C@H]1[C@H](c2ccc(C#Cc3ccc(F)cc3)cc2)[C@H](CO)N1C(=O)C1CCC1	-2.1	99.2*	nt	111.6*	72.4	11.5	83.0*
O=S(=O)(c1ccccc1)N1C[C@@H]2[C@H](c3ccccc31)[C@H](CO)N2Cc1ccc(F)cc1	-1.4	94.2	nt	nt	nt	nt	nt
CN1C(=O)c2cc(NC(=O)C3CCCC3)ccc2OC[C@@H]2O[C@H](CC(=O)O)CC[C@H]21	1.4	-17.4	nt	nt	nt	nt	nt
C[C@H](CO)N1C[C@H](C)[C@@H](CN(C)C(=O)C2CCCCC2)OCCCC[C@H](C)Oc2ccc(NC(=O)Nc3ccc(F)cc3)cc2C1=O	-0.8	84.1	nt	nt	nt	nt	nt
C[C@@H]1CCCCO[C@H](CN(C)C(=O)Nc2ccc(F)cc2)[C@@H](C)CN([C@H](C)CO)C(=O)c2cc(NC(=O)Cc3ccccc3)ccc2O1	-1.4	55.2	nt	nt	nt	nt	nt
C[C@H]1CCCCO[C@H](CN(C)C(=O)Nc2ccccc2)[C@@H](C)CN([C@@H](C)CO)C(=O)c2cc(NC(=O)Nc3ccccc3)ccc2O1	-0.1	98.4*	-2.1	108.9*	20.1	15.6	12.3
COc1cc(OC)cc(-c2nnc(SCC(=O)Nc3cc(C(F)(F)F)ccc3Cl)o2)c1	nt	nt	0.8	nt	nt	nt	nt
C[C@H](CO)N1C[C@H](C)[C@@H](CN(C)Cc2ccccc2)Oc2cc(C#CC(C)(C)O)ccc2S1(=O)=O	nt	88.9	nt	nt	nt	nt	nt
C[C@@H]1CN([C@@H](C)CO)S(=O)(=O)c2ccc(C3=CCCC3)cc2O[C@H]1CN(C)C(=O)Nc1ccc2c(c1)OCO2	0.3	112.2*	-0.4	105.8*	16.7	10.2	61.5*
CCC(=O)N1CC[C@@H]2[C@@H](CO)N(C)c3ccc(-c4ccccc4F)cc3[C@@H]21	0.5	89.2	nt	nt	nt	nt	nt
CCCNC(=O)N(C)C[C@H]1Oc2cc(C#CCC(C)C)ccc2S(=O)(=O)N([C@H](C)CO)C[C@@H]1C	1.0	78.0	0.2	nt	nt	nt	nt
C[C@H](CO)N1C[C@H](C)[C@@H](CN(C)Cc2cncnc2)Oc2cc(-c3ccncc3)ccc2S1(=O)=O	12.7	100.5*	-0.8	103.6*	?	23.0	40.8*
Cc1noc(C)c1S(=O)(=O)N(C)C[C@H]1OCCCC[C@H](C)Oc2ccc(NC(=O)Nc3cccc4ccccc34)cc2C(=O)N([C@H](C)CO)C[C@H]1C	-1.3	nt	1.3	nt	nt	nt	nt
COc1ccccc1CNC(=O)C[C@H]1C[C@@H]2c3cc(NC(=O)CC4CC4)ccc3O[C@@H]2[C@H](CO)O1	0.4	-19.6	-0.6	nt	nt	nt	nt
CN(C)C(=O)c1ccc(-c2ccc([C@H]3[C@H](CO)N4CCCCN(C(=O)C5CCC5)C[C@@H]34)cc2)cc1	nt	99.5*	nt	95.0*	89.5	6.9	42.4*
CCNC(=O)C[C@@H]1CC[C@H]2[C@@H](COc3ccc(NC(=O)Cc4ccccc4)cc3C(=O)N2C)O1	0.4	105.1*	nt	104.3*	3.9	15.4	23.3
CCCC#Cc1cnc2c(c1)C(=O)N([C@H](C)CO)C[C@@H](C)[C@@H](CN(C)C(=O)Nc1cc(F)ccc1F)O2	3.6	14.4	0.3	nt	nt	nt	nt
COc1ccc(C#Cc2cnc3c(c2)C(=O)N([C@@H](C)CO)C[C@H](C)[C@@H](CN(C)C(=O)c2ccccc2F)O3)cc1	-1.5	113.3*	-1.5	98.1*	47.2	-25.3	-5.2
N#Cc1cccc(-c2ccc3c(c2)[C@H]2[C@H](CCN2C(=O)c2ccc4c(c2)OCO4)[C@@H](CO)N3)c1	-4.3	97.5*	nt	102.9*	99.7*	9.9	37.4*
Cc1ccc(S(=O)(=O)N(C)C[C@H]2Oc3cc(C4=CCCC4)ccc3S(=O)(=O)N([C@@H](C)CO)C[C@@H]2C)cc1	0.4	nt	-0.3	nt	nt	nt	nt
C[C@H]1CN([C@@H](C)CO)C(=O)Cc2cc(N(C)C)ccc2O[C@H]1CN(C)Cc1ccc2c(c1)OCO2	2.0	1.2	-6.3	nt	nt	nt	nt
